Here are results for 3 molecules from ChEMBL document CHEMBL1151854, “Dendrimers ended by non-symmetrical azadiphosphonate groups: synthesis and immunological properties” (Bioorg Med Chem Lett, 2009).

Calls of active or inactive are those of the source. The calls are words filed in the database; no cut-off is given here.

The test system of series [1] is PBMC. Description: Activation of human PBMC assessed as down-regulation of HLA-DR expression at 20 uM after 4 days by flow cytometry. In kind it is functional, cell-based. The procedure, abridged: (§1)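 Fresh blood from healthy adult donors; PBMC isolated on Ficoll-Paque gradient (800 g, 30 min, room temperature), washed twice and cultured at 1.5 million cells/mL in RPMI 1640 with penicillin/streptomycin, 1 mM pyruvate and 10% heat-inactivated FCS. Sterile-filtered dendrimer was added at the final concentration. Monocytes were gated by morphology. The readout was HLA-DR (FITC) or CD14 (PE-Pc5) staining, given as the mfi ratio versus isotype control. Three donors were tested.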

The test system of series [2] is PBMC. Description: Activation of human PBMC assessed as occurrence of bigger and granular monocytes by flow cytometry. In kind it is functional, cell-based. Put shortly:
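Donor PBMC were prepared on Ficoll-Paque and cultured in complete RPMI 1640 (10% heat-inactivated FCS, 1.5 million cells/mL) with sterile-filtered dendrimer at the final concentration. By flow cytometry (LSR-II), monocytes were selected on scatter morphology, and the read-out was an increase in cell size and granularity.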
A general note: A flow cytometer gives signals particle by particle.

The subject of series [3] is PBMC. As to the kind of experiment: Activation of human PBMC assessed as down-regulation of HLA-DR expression after 4 days by flow cytometry. In kind it is functional, cell-based. The procedure, abridged:
as §1

In series [4] the test system is PBMC. Description: Activation of human PBMC assessed as down-regulation of CD14 expression after 4 days by flow cytometry. In kind it is functional, cell-based. The procedure, abridged: as §1
Series [5] relates to PBMC. As to the kind of experiment: Activation of human PBMC assessed as down-regulation of HLA-DR expression at 2 uM after 4 days by flow cytometry. In kind it is functional, cell-based. Put shortly: as §1
The subject of series [6] is PBMC. As to the kind of experiment: Activation of human PBMC assessed as down-regulation of CD14 expression at 2 uM after 4 days by flow cytometry. In kind it is functional, cell-based. The procedure, abridged:
as §1

The test system of series [7] is PBMC. Description: Activation of human PBMC assessed as down-regulation of HLA-DR expression by flow cytometry. In kind it is functional, cell-based. The procedure, abridged: as §1
Series [8] can be described thus: Solubility in water. To be noted: buffer. In kind it is physicochemical.
The test system of series [9] is PBMC. As to the kind of experiment: Activation of human PBMC assessed as down-regulation of CD14 expression by flow cytometry. In kind it is functional, cell-based. Put shortly: as §1
In series [10] the test system is PBMC. Description: Activation of human PBMC assessed as down-regulation of CD14 expression at 20 uM after 4 days by flow cytometry. In kind it is functional, cell-based. The procedure, abridged: as §1
Series [11] deals with PBMC. Description: Cytotoxicity against long-lasting cultures of human PBMC. In kind it is cell-based.

For `C=CCN(CP(=O)([O-])O)C(c1ccc(OP(=S)(Oc2ccc(C(N(CC=C)CP(=O)([O-])O)P(=O)([O-])O)cc2)N(C)/N=C/c2ccc(OP3(Oc4ccc(/C=N/N(C)P(=S)(Oc5ccc(C(N(CC=C)CP(=O)([O-])O)P(=O)([O-])O)cc5)Oc5ccc(C(N(CC=C)CP(=O)([O-])O)P(=O)([O-])O)cc5)cc4)=NP(Oc4ccc(/C=N/N(C)P(=S)(Oc5ccc(C(N(CC=C)CP(=O)([O-])O)P(=O)([O-])O)cc5)Oc5ccc(C(N(CC=C)CP(=O)([O-])O)P(=O)([O-])O)cc5)cc4)(Oc4ccc(/C=N/N(C)P(=S)(Oc5ccc(C(N(CC=C)CP(=O)([O-])O)P(=O)([O-])O)cc5)Oc5ccc(C(N(CC=C)CP(=O)([O-])O)P(=O)([O-])O)cc5)cc4)=NP(Oc4ccc(/C=N/N(C)P(=S)(Oc5ccc(C(N(CC=C)CP(=O)([O-])O)P(=O)([O-])O)cc5)Oc5ccc(C(N(CC=C)CP(=O)([O-])O)P(=O)([O-])O)cc5)cc4)(Oc4ccc(/C=N/N(C)P(=S)(Oc5ccc(C(N(CC=C)CP(=O)([O-])O)P(=O)([O-])O)cc5)Oc5ccc(C(N(CC=C)CP(=O)([O-])O)P(=O)([O-])O)cc5)cc4)=N3)cc2)cc1)P(=O)([O-])O.[Na+].[Na+].[Na+].[Na+].[Na+].[Na+].[Na+].[Na+].[Na+].[Na+].[Na+].[Na+].[Na+].[Na+].[Na+].[Na+].[Na+].[Na+].[Na+].[Na+].[Na+].[Na+].[Na+].[Na+]` (stereo not drawn), the outcome in the series on PBMC [1], in the series on PBMC [2], in the series on PBMC [5], in the series with PBMC [6], with PBMC [7] and in the series on PBMC [9] was Active. Further, the outcome with PBMC [10] was Active. In addition, the Activity result with PBMC [3] and in the series with PBMC [4] was “Dose-dependent effect” each time. Moreover, in series [8], the solubility entry is reported as “Soluble”.

As to `CCCCN(CP(=O)([O-])O)C(c1ccc(OP(=S)(Oc2ccc(C(N(CCCC)CP(=O)([O-])O)P(=O)([O-])O)cc2)N(C)/N=C/c2ccc(OP3(Oc4ccc(/C=N/N(C)P(=S)(Oc5ccc(C(N(CCCC)CP(=O)([O-])O)P(=O)([O-])O)cc5)Oc5ccc(C(N(CCCC)CP(=O)([O-])O)P(=O)([O-])O)cc5)cc4)=NP(Oc4ccc(/C=N/N(C)P(=S)(Oc5ccc(C(N(CCCC)CP(=O)([O-])O)P(=O)([O-])O)cc5)Oc5ccc(C(N(CCCC)CP(=O)([O-])O)P(=O)([O-])O)cc5)cc4)(Oc4ccc(/C=N/N(C)P(=S)(Oc5ccc(C(N(CCCC)CP(=O)([O-])O)P(=O)([O-])O)cc5)Oc5ccc(C(N(CCCC)CP(=O)([O-])O)P(=O)([O-])O)cc5)cc4)=NP(Oc4ccc(/C=N/N(C)P(=S)(Oc5ccc(C(N(CCCC)CP(=O)([O-])O)P(=O)([O-])O)cc5)Oc5ccc(C(N(CCCC)CP(=O)([O-])O)P(=O)([O-])O)cc5)cc4)(Oc4ccc(/C=N/N(C)P(=S)(Oc5ccc(C(N(CCCC)CP(=O)([O-])O)P(=O)([O-])O)cc5)Oc5ccc(C(N(CCCC)CP(=O)([O-])O)P(=O)([O-])O)cc5)cc4)=N3)cc2)cc1)P(=O)([O-])O.[Na+].[Na+].[Na+].[Na+].[Na+].[Na+].[Na+].[Na+].[Na+].[Na+].[Na+].[Na+].[Na+].[Na+].[Na+].[Na+].[Na+].[Na+].[Na+].[Na+].[Na+].[Na+].[Na+].[Na+]` (stereo not drawn), the outcome in the series with PBMC [1], in the series with PBMC [2], in the series with PBMC [5], in the series with PBMC [6], with PBMC [7] and with PBMC [9] was Active. For the same molecule, the result in the series with PBMC [10] was Active. The Activity entry with PBMC [11] was “Toxic”. In addition, the solubility result in series [8] is listed as “Soluble”.

Consider `CN(CP(=O)(O)O)C(c1ccc(OP(=S)(Oc2ccc(C(N(C)CP(=O)(O)O)P(=O)(O)O)cc2)N(C)/N=C/c2ccc(OP3(Oc4ccc(/C=N/N(C)P(=S)(Oc5ccc(C(N(C)CP(=O)(O)O)P(=O)(O)O)cc5)Oc5ccc(C(N(C)CP(=O)(O)O)P(=O)(O)O)cc5)cc4)=NP(Oc4ccc(/C=N/N(C)P(=S)(Oc5ccc(C(N(C)CP(=O)(O)O)P(=O)(O)O)cc5)Oc5ccc(C(N(C)CP(=O)(O)O)P(=O)(O)O)cc5)cc4)(Oc4ccc(/C=N/N(C)P(=S)(Oc5ccc(C(N(C)CP(=O)(O)O)P(=O)(O)O)cc5)Oc5ccc(C(N(C)CP(=O)(O)O)P(=O)(O)O)cc5)cc4)=NP(Oc4ccc(/C=N/N(C)P(=S)(Oc5ccc(C(N(C)CP(=O)(O)O)P(=O)(O)O)cc5)Oc5ccc(C(N(C)CP(=O)(O)O)P(=O)(O)O)cc5)cc4)(Oc4ccc(/C=N/N(C)P(=S)(Oc5ccc(C(N(C)CP(=O)(O)O)P(=O)(O)O)cc5)Oc5ccc(C(N(C)CP(=O)(O)O)P(=O)(O)O)cc5)cc4)=N3)cc2)cc1)P(=O)(O)O` (stereo not drawn), for which the result in the series on PBMC [1], with PBMC [5], with PBMC [6] and with PBMC [10] was Active.
